Experimental data from ChEMBL document CHEMBL5036316, “Re-emerging Aspartic Protease Targets: Examining Cryptococcus neoformans Major Aspartyl Peptidase 1 as a Target for Antifungal Drug Discovery” (J Med Chem, 2021).
Active and inactive are the calls of the source. The calls are words filed in the database; no cut-off is given here.

Assays:
[1] = Binding affinity to recombinant Cryptococcus neoformans var. grubii H99 major aspartyl peptidase 1 assessed as inhibition constant
CCRF-CEM = test: Cytotoxicity against human CCRF-CEM cells assessed as cell viability by celltiter-glo luminescent cell viability assay; type: cell-based
Cryptococcus neoformans [2] = test: Antifungal activity against may1delta Cryptococcus neoformans var. grubii H99 assessed as reduction of density in logarithmic phase at 50 uM measured upto 48 hrs; type: functional, organism-based; settings: time hrs <=48
In short: (§1)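 Logarithmically growing may1Δ (and H99) yeast pelleted and resuspended to OD600 0.1 in unbuffered YNB or YNB with 50 mM MES pH 6.5. Treated with 50 μM compound or 0.5% DMSO vehicle at 30 °C on a tube rotator. OD600 read every 2 h for 12 h, then at 24 and 48 h. Triplicate cultures, mean ± standard deviation.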

[3] = Inhibition of porcine pepsin assessed as inhibition constant using BSA-bromophenol blue as substrate by spectrophotometric analysis; set-up: species or system Sus scrofa
MCF7 = test: Cytotoxicity against human MCF7 cells assessed as cell viability by celltiter-glo luminescent cell viability assay; type: functional
Cryptococcus neoformans [4] = test: Antifungal activity against may1delta Cryptococcus neoformans var. grubii H99 assessed as reduction of density in stationary phase at 50 uM measured upto 48 hrs; type: functional, organism-based; settings: time hrs <=48; in short: as §1
Renin = target: T1, Renin (Homo sapiens, UniProt P00797); test: Inhibition of human renin assessed as inhibition constant using H-R-E(EDANS)-1HPFHLVIHT-K(DABCYL)-R-OH as susbtrate by spectrophotometric analysis
T1 sequence (P00797 whole entry): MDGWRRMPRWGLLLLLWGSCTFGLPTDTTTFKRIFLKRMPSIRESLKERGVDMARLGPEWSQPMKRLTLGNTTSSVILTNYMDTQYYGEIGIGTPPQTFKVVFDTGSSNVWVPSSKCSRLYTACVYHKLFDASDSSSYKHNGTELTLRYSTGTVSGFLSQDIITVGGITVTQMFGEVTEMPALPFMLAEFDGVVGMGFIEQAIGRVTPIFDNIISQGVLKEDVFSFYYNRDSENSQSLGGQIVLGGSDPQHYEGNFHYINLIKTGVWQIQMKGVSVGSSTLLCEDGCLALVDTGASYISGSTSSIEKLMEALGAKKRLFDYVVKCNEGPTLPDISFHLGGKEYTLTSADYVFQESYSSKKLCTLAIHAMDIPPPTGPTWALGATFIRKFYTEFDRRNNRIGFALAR

HeLa = test: Cytotoxicity against human HeLa cells assessed as cell viability by celltiter-glo luminescent cell viability assay; type: functional
Cryptococcus neoformans [5] = test: Antifungal activity against Cryptococcus neoformans var. grubii H99 expressing major aspartyl peptidase 1 assessed as growth inhibition measured after 48 hrs; type: functional, organism-based; settings: dose 0.1-50 µM
In short: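 C. neoformans H99 grown in YNB with 2% glucose; overnight cultures diluted to OD600 0.1 with 0.1, 1.0, 10 or 50 μM compound or 0.5% DMSO vehicle. Incubated at 30 °C on a tube rotator; terminal saturation density read as OD600 after 48 h. Triplicate cultures, mean ± standard deviation.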

HepG2 = test: Cytotoxicity against human HepG2 cells assessed as cell viability by celltiter-glo luminescent cell viability assay; type: functional
HL-60 = test: Cytotoxicity against human HL-60 cells assessed as cell viability by celltiter-glo luminescent cell viability assay; type: functional
Cathepsin D = Cathepsin D (Homo sapiens, UniProt P07339); test: Inhibition of human cathepsin D assessed as inhibition constant using ACC-GKPILFFRILK-(DNP)-(dR)-NH2 as substrate by spectrophotometric analysis
[6] = target: Human immunodeficiency virus type 1 protease (Human immunodeficiency virus 1, UniProt Q72874); test: Inhibition of wild type HIV-1 protease assessed as initial inhibition constant by spectrophotometric analysis
Cathepsin E = target: T2, Cathepsin E (Homo sapiens, UniProt P14091); test: Inhibition of human cathepsin E assessed as inhibition constant using ACC-GKPILFFRILK-(DNP)-(dR)-NH2 as substrate by spectrophotometric analysis
T2 sequence (P14091 whole entry): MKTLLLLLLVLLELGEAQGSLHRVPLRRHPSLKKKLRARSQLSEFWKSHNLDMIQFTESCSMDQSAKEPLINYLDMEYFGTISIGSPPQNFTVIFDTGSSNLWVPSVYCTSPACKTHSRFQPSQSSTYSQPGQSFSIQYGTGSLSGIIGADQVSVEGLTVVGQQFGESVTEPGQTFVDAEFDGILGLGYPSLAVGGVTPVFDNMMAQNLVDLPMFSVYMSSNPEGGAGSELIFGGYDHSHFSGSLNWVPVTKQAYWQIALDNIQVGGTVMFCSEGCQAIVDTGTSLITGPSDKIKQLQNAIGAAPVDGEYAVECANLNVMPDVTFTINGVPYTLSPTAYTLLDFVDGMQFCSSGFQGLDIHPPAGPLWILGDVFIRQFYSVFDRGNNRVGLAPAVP

Chain of Cathepsin D (P07339 65-162 limits assumed): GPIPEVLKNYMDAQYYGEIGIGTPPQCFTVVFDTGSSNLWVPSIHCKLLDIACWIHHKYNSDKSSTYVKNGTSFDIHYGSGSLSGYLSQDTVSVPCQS
Chain of Cathepsin D (P07339 169-412 limits assumed): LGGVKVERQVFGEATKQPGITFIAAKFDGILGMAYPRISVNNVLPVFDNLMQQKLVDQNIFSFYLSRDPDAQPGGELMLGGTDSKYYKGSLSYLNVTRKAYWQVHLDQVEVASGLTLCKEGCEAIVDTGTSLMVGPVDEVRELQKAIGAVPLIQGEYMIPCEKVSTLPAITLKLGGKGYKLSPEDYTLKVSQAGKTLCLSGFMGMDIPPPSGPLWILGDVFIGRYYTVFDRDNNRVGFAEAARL

Row | SMILES | Ki [1] [nM] | further results
1 | CC[C@H](C)[C@H](NC(=O)[C@H](CCC(=O)O)NC(=O)C[C@H](O)[C@H](Cc1ccccc1)NC(=O)OCc1ccccc1)C(N)=O | 410 | 
2 | NC(=O)CC[C@H](NC(=O)C[C@H](O)[C@H](Cc1ccccc1)NC(=O)OCc1ccccc1)C(=O)N[C@@H](CC1CCCCC1)C(N)=O | 400 | 
3 | C[C@@H](O)[C@H](NC(=O)[C@H](CCC(N)=O)NC(=O)C[C@H](O)[C@H](Cc1ccccc1)NC(=O)OCc1ccccc1)C(N)=O | 1300 | 
4 | CCCC[C@H](NC(=O)[C@H](CCC(N)=O)NC(=O)C[C@H](O)[C@H](Cc1ccccc1)NC(=O)OCc1ccccc1)C(N)=O | 170 | 
5 | NC(=O)CC[C@H](NC(=O)C[C@H](O)[C@H](Cc1ccccc1)NC(=O)OCc1ccccc1)C(=O)N[C@@H](CCc1ccccc1)C(N)=O | 64 | 
6 | NC(=O)[C@H](CC1CCCCC1)NC(=O)[C@H](CCC(=O)O)NC(=O)C[C@H](O)[C@H](Cc1ccccc1)NC(=O)OCc1ccccc1 | 160 | 
7 | NC(=O)[C@H](CCc1ccccc1)NC(=O)[C@H](CCC(=O)O)NC(=O)C[C@H](O)[C@H](Cc1ccccc1)NC(=O)OCc1ccccc1 | 12 | CC50 (CCRF-CEM): > 80000 nM; Activity (Cryptococcus neoformans [2]): inactive; Ki [3]: 1600 nM; CC50 (MCF7): > 80000 nM; Activity (Cryptococcus neoformans [4]): inactive; Ki (Renin): 19000 nM; CC50 (HeLa): > 80000 nM; Activity (Cryptococcus neoformans [5]): Dose-Dependent Effect; CC50 (HepG2): > 80000 nM; CC50 (HL-60): > 80000 nM; Ki (Cathepsin D): 620 nM; Ki [6]: 0.032 nM; Ki (Cathepsin E): 440 nM
8 | CC(C)[C@H](NC(=O)[C@H](Cc1ccccc1)C[C@H](O)[C@H](Cc1ccccc1)NC(=O)OC(C)(C)C)C(=O)N[C@@H](Cc1ccccc1)C(=O)N1CCOCC1 | 13 | 
9 | CC(C)CN(C[C@@H](O)[C@H](Cc1ccccc1)NC(=O)O[C@H]1CCOC1)S(=O)(=O)c1ccc(N)cc1 | 750 | 
10 | CCC[C@H](NC(=O)[C@H](CCC(N)=O)NC(=O)C[C@H](O)[C@H](Cc1ccccc1)NC(=O)OCc1ccccc1)C(N)=O | 470 | 
11 | CC(C)[C@H](NC(=O)[C@H](CCC(N)=O)NC(=O)C[C@H](O)[C@H](Cc1ccccc1)NC(=O)OCc1ccccc1)C(N)=O | 120 | 
12 | CC(C)C[C@H](NC(=O)[C@H](CCC(=O)O)NC(=O)C[C@H](O)[C@H](Cc1ccccc1)NC(=O)OCc1ccccc1)C(N)=O | 160 | 
13 | NC(=O)CC[C@H](NC(=O)C[C@H](O)[C@H](Cc1ccccc1)NC(=O)OCc1ccccc1)C(=O)N[C@@H](Cc1ccccc1)C(N)=O | 320 | 
14 | NC(=O)[C@H](Cc1ccccc1)NC(=O)[C@H](CCC(=O)O)NC(=O)C[C@H](O)[C@H](Cc1ccccc1)NC(=O)OCc1ccccc1 | 390 | 
15 | C[C@@H](O)[C@H](NC(=O)[C@H](CCC(=O)O)NC(=O)C[C@H](O)[C@H](Cc1ccccc1)NC(=O)OCc1ccccc1)C(N)=O | 250 | 
16 | CC[C@H](C)[C@H](NC(=O)[C@H](CCC(N)=O)NC(=O)C[C@H](O)[C@H](Cc1ccccc1)NC(=O)OCc1ccccc1)C(N)=O | 240 | 
17 | Cc1nc(COc2ccc(C[C@H](NC(=O)O[C@H]3CO[C@H]4OCC[C@H]43)[C@H](O)CN(CC(C)C)S(=O)(=O)c3ccc4c(c3)OCO4)cc2)cs1 [BRECANAVIR] | 350 | 
18 | CCOP(=O)(COc1ccc(C[C@H](NC(=O)O[C@H]2CO[C@H]3OCC[C@H]32)[C@H](O)CN(CC(C)C)S(=O)(=O)c2ccc(OC)cc2)cc1)OCC | 170 | 
19 | NC(=O)CC[C@H](NC(=O)C[C@H](O)[C@H](Cc1ccccc1)NC(=O)OCc1ccccc1)C(=O)N[C@H](C(N)=O)c1ccccc1 | 360 | 
20 | NC(=O)[C@@H](NC(=O)[C@H](CCC(=O)O)NC(=O)C[C@H](O)[C@H](Cc1ccccc1)NC(=O)OCc1ccccc1)c1ccccc1 | 210 | 
21 | CSCC[C@H](NC(=O)[C@H](CCC(=O)O)NC(=O)C[C@H](O)[C@H](Cc1ccccc1)NC(=O)OCc1ccccc1)C(N)=O | 280 | 
22 | CC[C@H](NC(=O)[C@H](CCC(=O)O)NC(=O)C[C@H](O)[C@H](Cc1ccccc1)NC(=O)OCc1ccccc1)C(N)=O | 760 | 
23 | NC(=O)[C@H](Cc1c[nH]c2ccccc12)NC(=O)[C@H](CCC(=O)O)NC(=O)C[C@H](O)[C@H](Cc1ccccc1)NC(=O)OCc1ccccc1 | 340 | 
24 | CC[C@H](NC(=O)[C@H](CCC(N)=O)NC(=O)C[C@H](O)[C@H](Cc1ccccc1)NC(=O)OCc1ccccc1)C(N)=O | 1200 | 
25 | CCC[C@H](NC(=O)[C@H](CCC(=O)O)NC(=O)C[C@H](O)[C@H](Cc1ccccc1)NC(=O)OCc1ccccc1)C(N)=O | 410 | 
26 | CC(C)[C@H](NC(=O)[C@H](CCC(=O)O)NC(=O)C[C@H](O)[C@H](Cc1ccccc1)NC(=O)OCc1ccccc1)C(N)=O | 82 | Activity (Cryptococcus neoformans [5]): Dose-Dependent Effect
27 | CCCC[C@H](NC(=O)[C@H](CCC(=O)O)NC(=O)C[C@H](O)[C@H](Cc1ccccc1)NC(=O)OCc1ccccc1)C(N)=O | 180 | Activity (Cryptococcus neoformans [5]): Dose-Dependent Effect
28 | CSCC[C@H](NC(=O)[C@H](CCC(N)=O)NC(=O)C[C@H](O)[C@H](Cc1ccccc1)NC(=O)OCc1ccccc1)C(N)=O | 290 | 
